7 compounds from PubChem BioAssay can be followed below.

Calls of active or inactive are those of the source.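 Rule for the calls, unless noted: active = compounds giving at least 50% inhibition in the cell-based MKP-3 phosphatase rescue imaging test; inactive = the rest.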

Experiment [1] in a line: inhibitors of TNFa-induced NFkB p65 translocation, primary screen, imaging, HUVEC, MLSMR starter and 10KST1 sets (AID 438;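 active = inhibition above 20% together with a positive visual image hit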;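 note: compound added about 3h40 before a 20 min TNFalpha stimulation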;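 for inhibition: signal is the nuclear over cytoplasmic p65 intensity ratio per well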). Conditions: HUVEC TNFa-induced p65 nuclear translocation; cell count: measured here: nuclei count (cytotoxicity indicator), at 2.08 µM; inhibition: at 2 µM, stronger effect = higher value, 0% TNFa-plus-vehicle, 100% no-TNFa wells.
The nature of experiment [2]: endothelial E-selectin expression blockers – imaging, HUVEC, immunofluorescence, MLSMR starter and 10KST1 sets, primary screen (AID 487;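 active = visually confirmed hit in the image check and inhibition above 20%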;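 for inhibition: signal is fraction of cell area covered by stained E-selectin grains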;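 for nuclei count: 100% = median nuclei count of all wells on the same plate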). Conditions: HUVEC TNFalpha-induced E-selectin immunofluorescence imaging, at 2 µM; inhibition: stronger effect = higher value; nuclei count: measured here: cell number, toxicity.
Experiment [3] is described as follows: Primary imaging screen for DUSP6 inhibitors that restore phospho-Erk in transfected HeLa cells, chemical complementation (AID 609).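 For inhibition: phospho-Erk level distribution per well compared with pooled transfected vehicle control wells.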 Conditions: HeLa MKP-3 transfected, phospho-Erk imaging KS statistic, at 10 µM, cells stimulated with TPA for 15 min.
Experiment [4] deals with Dual specificity protein phosphatase 6 (Homo sapiens) (UniProt Q16828). The experiment is described as above. Conditions: HeLa MKP-3 transfected, phospho-Erk imaging KS statistic; at 10 µM; stronger effect = higher value; cells stimulated with TPA for 15 min.
Experiment [5] deals with Voltage-gated potassium channel subunit beta-2 (Rattus norvegicus) (UniProt P62483). As to the kind of experiment: inhibitors of rat Kvbeta2 reductase activity – biochemical, NADPH fluorescence, primary screen (AID 622;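 active = fluorescence slope higher than the sample average by over 3 SD, cut at about -0.22 in these data, passing the limit was not always enough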;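 note: slope of raw intensity against log time taken from 70 to 1610 s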). Conditions: recombinant KvBeta, 4-cyanobenzaldehyde reduction, at 10 µM, stronger effect = higher value.
For experiment [6] the target is unchanged. As to the kind of experiment: enhancers of rat Kvbeta2 NADPH turnover – biochemical, NADPH fluorescence, primary screen (AID 623;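 active = NADPH fluorescence slope more negative than the mean of all samples by about 3 SD, 99.7% confidence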;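 note: fluorescence intensity change per second fitted from 20 to 320 s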). Conditions: Recombinant KvBeta, NADPH fluorescence decrease slope, 10 min; at 10 µM; stronger effect = lower value.
The target of experiment [7] is Muscarinic acetylcholine receptor M4 (Homo sapiens) (UniProt P08173). In words: M4-linked GIRK flux change, two-sided – cell-based, HEK293 M4/GIRK, thallium flux, BTC-AM, M4 allosteric agonist project, primary screen (AID 625;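 active = fluorescence slope after compound addition differing from the mean of all tested samples at 99.7% confidence, mostly higher but some lower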;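 note: thallium influx through GIRK channels coupled to M4 in HEK293 cells with BTC-AM dye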). Conditions: at 10 µM, actives lie on both sides. The essentials: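 Material – HEK293 cells with M4 receptor and GIRK channels · Buffer or medium – pH 7.3 thallium assay buffer · Doses – one dose, 10 µM final · Timing – cells overnight at 37 °C, BTC-AM loading 1 h, reads 2 min total · Measured by – kinetic fluorescence with BTC-AM dye · Controls – carbachol and DMSO controls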

The nature of experiment [8]: inhibitors of larval lipid processing in zebrafish, primary screen, whole organism, PED6 fluorescence, gall bladder and intestine (AID 686;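 active = a full or partial loss of lipid-probe fluorescence in the fish gall bladder, intestine or both, judged by eye; inactive = no fluorescence loss, or compound toxic to the fish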;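 note: larvae 5 to 7 days old with five fish per well; signal comes from phospholipase A2 cleavage of quenched PED6 carried via bile; overnight exposure to compound and PED6 before scoring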). Conditions: Zebrafish larvae PED6 lipid processing, fluorescence scoring; screened at 20 µM (by protocol). A digest of the protocol:
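system = live zebrafish larvae aged 5-7 days, whole organism | probe or stimulus = ingested quenched lipid PED6 at 100 nM | doses = 20 µM single dose | timing = overnight exposure | detection = fluorescence microscopy with visual scoring of gall bladder and intestine | read-out = visual per-well fluorescence inhibition score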

Experiment [9] can be described thus: loss of swimming-algae plug formation – whole organism, Chlamydomonas reinhardtii, WT vs cilia-less mutant, absorbance, 96-well, primary screen (AID 463189;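 active = inhibition at or above 50% relative to wild type and mutant plate controls; inactive = inhibition below 50%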;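 note: 0% = wild type cc124 cells in DMSO and 100% = ciliumless bld1 mutant cells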). Conditions: Chlamydomonas reinhardtii gravitaxis, OD600 absorbance, 2 days; at 10 µM; stronger effect = higher value.
Setting [10] is: measured here: cell density z-score.
Setting [11] is: measured here: nuclear c-Myc green intensity z-score.
Setting [12] is: measured here: nuclear pErk red intensity z-score, stronger effect = higher value.

Voltage-gated potassium channel subunit beta-2 (Rattus norvegicus), sequence (P62483 whole entry, looked up): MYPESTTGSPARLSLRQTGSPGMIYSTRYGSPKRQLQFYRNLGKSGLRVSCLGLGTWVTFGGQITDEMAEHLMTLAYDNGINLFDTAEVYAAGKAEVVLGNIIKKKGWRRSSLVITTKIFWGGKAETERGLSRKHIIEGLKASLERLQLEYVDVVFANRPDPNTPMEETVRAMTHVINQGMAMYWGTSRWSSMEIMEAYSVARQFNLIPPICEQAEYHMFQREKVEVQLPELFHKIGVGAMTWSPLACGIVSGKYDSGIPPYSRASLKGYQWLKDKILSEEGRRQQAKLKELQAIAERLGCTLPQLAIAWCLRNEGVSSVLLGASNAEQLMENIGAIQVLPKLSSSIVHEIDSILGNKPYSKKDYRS
Dual specificity protein phosphatase 6 (Homo sapiens), sequence (Q16828 whole entry, looked up): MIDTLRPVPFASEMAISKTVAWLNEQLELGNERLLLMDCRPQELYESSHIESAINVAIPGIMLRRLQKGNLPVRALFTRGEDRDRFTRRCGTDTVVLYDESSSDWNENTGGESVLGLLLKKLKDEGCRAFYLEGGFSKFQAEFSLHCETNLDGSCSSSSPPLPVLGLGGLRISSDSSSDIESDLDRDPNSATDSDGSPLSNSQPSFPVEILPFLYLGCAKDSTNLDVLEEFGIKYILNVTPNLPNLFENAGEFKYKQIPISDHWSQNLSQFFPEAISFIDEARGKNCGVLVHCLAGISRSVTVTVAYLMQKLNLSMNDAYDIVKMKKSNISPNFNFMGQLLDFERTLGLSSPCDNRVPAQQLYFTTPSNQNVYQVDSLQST
Muscarinic acetylcholine receptor M4 (Homo sapiens), sequence (P08173 whole entry, looked up): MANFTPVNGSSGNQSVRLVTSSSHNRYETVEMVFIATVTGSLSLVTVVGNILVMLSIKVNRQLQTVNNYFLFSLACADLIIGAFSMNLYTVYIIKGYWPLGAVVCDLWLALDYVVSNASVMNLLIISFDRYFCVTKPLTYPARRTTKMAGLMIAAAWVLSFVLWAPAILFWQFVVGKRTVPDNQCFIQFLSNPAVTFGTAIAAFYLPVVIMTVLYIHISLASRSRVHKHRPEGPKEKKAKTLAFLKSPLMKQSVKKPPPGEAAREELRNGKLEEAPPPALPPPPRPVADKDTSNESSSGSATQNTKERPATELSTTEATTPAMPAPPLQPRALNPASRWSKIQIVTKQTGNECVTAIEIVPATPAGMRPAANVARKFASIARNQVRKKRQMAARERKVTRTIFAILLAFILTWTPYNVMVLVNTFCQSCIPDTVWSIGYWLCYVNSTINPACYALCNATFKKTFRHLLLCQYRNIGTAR

Consider `COCCNc1oc(-c2ccc(F)cc2)nc1C#N`, for which, in experiment [1], the cell count stood at 631. Also, the inhibition was -8.1% (inactive) in experiment [1], -48.8% (inactive) in [2], 24% (inactive) in [4] and -8.51% (inactive) in experiment [9]. Moreover, the nuclei count in experiment [2] worked out at 162%. In addition, the figures for the z-score in experiment [3] (setting [10]), in experiment [3] (setting [11]) and in experiment [3] (setting [12]) were 1.98, -0.407 and 1.1, respectively. The fluorescence slope in experiment [5] is -0.446 (inactive); in [7], 0.00617 (inactive). In experiment [6], the NADPH fluorescence slope is -6.5e-05 (inactive). Further, the compound was classed as inactive in experiment [8].
On to `CCN(CC)c1nc(N2CCOCC2)c(C#N)c2c1CN(C)CC2`, for which, in experiment [1], the cell count is 580. The inhibition is -9.1% (inactive) in experiment [1], -116% (inactive) in experiment [2], 7.21% (inactive) in experiment [4] and 43.3% (inactive) in experiment [9]. In addition, the nuclei count in experiment [2] worked out at 152%. Moreover, the z-score in experiment [3] (setting [10]) was 1.03; in experiment [3] (setting [11]), -1.51; in experiment [3] (setting [12]), 0.0125. The results for the fluorescence slope in [5] and in [7] were -0.43 (inactive) and 0.00408 (inactive), respectively. Besides, the NADPH fluorescence slope in [6] was -0.000217 (inactive). For the same compound, the result in experiment [8] was inactive.
Regarding `Cc1cc(C)c(C#N)c(OCC(=O)c2ccccc2)n1`, the cell count in experiment [1] is 450. The inhibition in experiment [1] was -5.3% (inactive); in [2] it was -69% (inactive); in experiment [4], -3.95% (inactive); in experiment [9], -6.74% (inactive). In experiment [2], this compound gave a nuclei count of 156%. Moreover, the z-score was -0.815 in experiment [3] (setting [10]), 1.05 in experiment [3] (setting [11]) and 0.134 in experiment [3] (setting [12]). In addition, the figures for the fluorescence slope in [5] and in [7] were -0.405 (inactive) and 0.00481 (inactive), respectively. Also, in [6], the NADPH fluorescence slope was -3.4e-05 (inactive). The result in experiment [8] was inactive.
With `CCCCCOc1ccc(C(=O)NCC(=O)NCC(=O)OCC)cc1`, the cell count in experiment [1] is 715. Also, the inhibition is 9.7% (inactive) in experiment [1], -113% (inactive) in [2], 1.63% (inactive) in experiment [4] and -5.95% (inactive) in experiment [9]. The nuclei count in experiment [2] turned out to be 150%. For the same compound, the z-score in [3] (setting [10]) was -0.426; in experiment [3] (setting [11]), -0.0633; in experiment [3] (setting [12]), -0.949. Besides, the fluorescence slope was -0.417 (inactive) in experiment [5] and 0.00389 (inactive) in [7]. In experiment [6], the NADPH fluorescence slope is -6e-05 (inactive). In experiment [8], the result was inactive.
`COc1ccc(OC)c(NS(=O)(=O)c2ccc(N3CCCC3=O)cc2)c1`: in [1], the cell count was 645. Also, the inhibition was 24% (active) in experiment [1], -344% (inactive) in [2], -3.97% (inactive) in [4] and 14% (inactive) in experiment [9]. The nuclei count in experiment [2] is 139%. The z-score in experiment [3] (setting [10]) was 1.32; in experiment [3] (setting [11]) it was -0.903; in experiment [3] (setting [12]), -0.414. The fluorescence slope is -0.465 (inactive) in experiment [5] and 0.00599 (inactive) in [7]. For the same compound, the NADPH fluorescence slope in [6] was -0.000177 (inactive). Besides, the call in experiment [8] was inactive.
As for `COCCCNC(=O)c1c(N)n(/N=C/c2ccccn2)c2nc3ccccc3nc12`, the cell count in experiment [1] is 736. In addition, the inhibition in experiment [1] is 7.3% (inactive); in experiment [2], 5.4% (inactive); in experiment [4] it was -1.12% (inactive); in experiment [9], 82.5% (active). This compound also had a nuclei count in experiment [2] of 148%. Moreover, the z-score in experiment [3] (setting [10]) was found to be 0.26; in experiment [3] (setting [11]) it was 1.28; in experiment [3] (setting [12]), 1.17. In addition, the fluorescence slope was -0.424 (inactive) in experiment [5] and 0.00553 (inactive) in [7]. For the same compound, the NADPH fluorescence slope in experiment [6] is -5.6e-05 (inactive). Moreover, the outcome in experiment [8] was inactive.
As for `CCCCn1c(=O)n(C)c(=O)c2c3c(sc21)COC(C)(C)C3`, in experiment [1], the cell count was determined as 589. In addition, the inhibition in experiment [1] is -5.2% (inactive); in experiment [2], -64.5% (inactive); in [4], 1.63% (inactive); in [9], 43.8% (inactive). This compound also registered a nuclei count in [2] of 144%. The z-score is -0.346 in experiment [3] (setting [10]), -0.449 in [3] (setting [11]) and -0.806 in experiment [3] (setting [12]). Moreover, the fluorescence slope in experiment [5] is -0.447 (inactive); in experiment [7], 0.00382 (inactive). The NADPH fluorescence slope in experiment [6] was -1.3e-06 (inactive). The compound was called inactive in experiment [8].

The inhibition is the change of the read-out against control, counted positive when it falls.
